NPY-Y1 antag: NPY-Y1 receptor antagonists, primary screen, cell-based; Neuropeptide Y receptor type 1 (Homo sapiens), P25929; HEK293-CNG Y1 cells, membrane potential fluorescence; NPY at EC95, then isoproterenol; inhibition, % at 3.6 µM; hit rate 1% among 200,000; AID 1040, 2008;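 active = inhibition above the campaign mean inhibition of all tested compounds plus 3 SD, cut at about 20% in these data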
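Test system – HEK293 Y1/CNG channel cell line · Also added – NPY agonist 25 nM, then isoproterenol 1 µM plus Ro 20-1724 25 µM · Compound dosing – one concentration, 3.6 µM, in 0.4% DMSO · Schedule – compound incubation 1 h at room temperature, readout 45 min post-stimulation · Technique – fluorescence, membrane potential probe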
WT yeast gro inh: growth inhibition of WT strain, primary screen, mitochondrial fusion inhibitor project, WT and mutant strains, chemical genetic; mitochondrial fusion phenotypic screen; inhibition, % at 10 µM; hit rate 2.1% among 190,000; AID 1362, 2008; in the data active = inhibition above about 58%; tested in S. cerevisiae
NPY2 pot ag: NPY-Y2 potentiators or agonists, primary screen, cell-based. cells expressing NPY-Y2, potentiator/agonist read-out. activation, % at 3.6 µM. hit rate 0.45% among 220,000. AID 1359, 2008; in the data active = activation above about 27%;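 also: cells stimulated with NPY near EC25 plus isoproterenol at EC100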
Target sequence (P49146 whole entry, looked up): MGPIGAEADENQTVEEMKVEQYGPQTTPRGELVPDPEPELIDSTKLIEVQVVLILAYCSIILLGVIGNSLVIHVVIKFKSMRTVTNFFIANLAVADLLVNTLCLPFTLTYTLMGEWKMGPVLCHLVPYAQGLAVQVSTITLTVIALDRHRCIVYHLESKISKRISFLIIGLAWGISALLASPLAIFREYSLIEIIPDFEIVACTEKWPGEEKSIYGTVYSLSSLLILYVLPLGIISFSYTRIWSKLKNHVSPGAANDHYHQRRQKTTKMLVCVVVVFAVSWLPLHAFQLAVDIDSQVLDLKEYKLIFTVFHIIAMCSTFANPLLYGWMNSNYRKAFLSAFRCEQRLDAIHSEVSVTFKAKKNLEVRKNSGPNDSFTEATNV
RAM inhibit: inhibitors of the yeast RAM network, primary screen, dse1pr::URA3 reporter, 5-FOA selection; inhibition, % at 50 µM; hit rate 1.8% among 190,000; S. cerevisiae dse1pr::URA3 reporter, 5-FOA growth OD615, 2 d; analog-sensitive cbk1-as2 kinase mutant strain;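 active = inhibition above a set limit, 3 SD over mean compound inhibition, cut at about 8.4% in these data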;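 also: inhibition rescues growth on 5-FOA so higher OD means more RAM inhibition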
NPY-Y1 PAM-ag: NPY-Y1 receptor potentiators or agonists, primary screen, cell-based; hit rate 0.37% among 220,000; Neuropeptide Y receptor type 1 (Homo sapiens), P25929; NPY-Y1 expressing cells, potentiator/agonist activation; AID 1304, 2008; activation, % at 3.6 µM; in the data active = activation above about 33%, passing the limit was not always enough;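 also: cells stimulated with NPY at EC10 then isoproterenol at EC100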
NPY Y2 blocker: NPY-Y2 receptor antagonists, primary screen, cell-based | Neuropeptide Y receptor type 2 (Homo sapiens), P49146 | NPY-Y2 expressing cells, antagonist mode | inhibition, % at 2.7 µM | hit rate 0.99% among 140,000; in the data active = inhibition above about 17%
Numbers stand for hits; 0 = inactive; - = no result shown. The list is not random: actives were taken first. Their share in the collection is about 4.9%.

SMILES	NPY-Y1 antag	WT yeast gro inh	NPY2 pot ag	RAM inhibit	NPY-Y1 PAM-ag	NPY Y2 blocker
COc1ccc(Nc2cc(C)nc3nc(C)nn23)c(OC)c1	0	0	0	0	0	0
Cc1ccc(Sc2c(C)nn(C(=O)C3CC3)c2C)cc1	0	85	0	0	0	0
Cc1cc(C)n2nc(SCC(=O)c3cc(C)n(CC4CCCO4)c3C)nc2n1 (configuration not stated)	0	0	0	0	0	-
COc1ccccc1N(CC(O)COc1ccccc1C)S(=O)(=O)c1ccccc1 (configuration not stated)	0	0	0	9.7	0	0
Cc1ccc(CSc2nc3ccsc3c(=O)n2Cc2ccccn2)cc1	0	59	0	0	0	0
CCOc1cc(CNc2ccc(N3CCCCC3)cc2)cc(Br)c1OCC(=O)NC(C)(C)C	0	65.4	0	0	0	0
CN(C(=S)Nc1ccc(SC(F)F)cc1)c1ccc(O)cc1	0	87	0	0	0	0
Cc1ccc(S(=O)(=O)NCCCOC(=O)Nc2ccncc2)cc1	0	0	0	0	0	0
COC(=O)c1ccc(OC)c(OC2CCCC2)c1	-	-	0	-	0	-
CC1=C(C)CS(=O)N(S(=O)(=O)c2ccc(Cl)cc2)C1 (configuration not stated)	0	0	0	0	0	0
Cc1ccc(C(=O)N/C(=C\c2ccccc2)C(=O)OCc2ccccc2)cc1	0	0	0	9.5	0	0
COCCNC(=O)C(c1ccc(F)cc1)N(C(=O)CCC(=O)Nc1nccs1)c1cccc(C)c1 (configuration not stated)	0	0	0	9.6	0	-
CC(=O)c1ccc(NC(=O)C2C3C=CC(C3=C(c3ccccc3)c3ccccc3)C2C(=O)O)cc1 (configuration not stated)	0	0	0	10	0	-
COc1ccc(OC)c(C2C=C(C34CC5CC(CC(C5)C3)C4)NC(=S)N2)c1 (configuration not stated)	0	76	0	0	0	0
Oc1cccc(C(O)CNCc2ccc(OCc3ccc(Cl)cc3Cl)cc2)c1 (configuration not stated)	0	87.7	0	0	0	-
Cc1cc(Br)ccc1OCC(=O)NNC(=O)Cc1ccccc1	0	0	0	0	0	0
CC(C)CCn1nnnc1CN1CCN(C(c2ccccc2)c2ccccc2)CC1	0	0	0	0	0	-
CC1CCCN(C(=O)c2ccc3c(=O)n(C4CCCC4)c(=S)[nH]c3c2)C1 (configuration not stated)	0	0	0	0	0	-
CCOc1cc(/C=C/c2cc(C(=O)O)c3ccccc3n2)ccc1OC	0	0	0	0	0	0
COc1ccc(C=C(c2nc3ccccc3s2)c2nc3ccccc3s2)cc1O	0	0	0	9.2	0	0
O=C(c1ccc(Cl)cc1)c1nnc(-c2ccncc2)o1	0	0	0	0	0	0
COc1cccc(NC(=O)CSc2nc3c(c(-c4ccco4)c2C#N)CCCC3)c1	0	76	0	9.2	0	0
CCSC1=N/C(=C\c2ccccc2)C(=O)N1c1ccc(OC)cc1	0	0	0	10	0	-
CCOc1cc(/C=C2/SC(=S)NC2=O)ccc1OC(=O)c1ccco1	0	79	0	0	0	-
COc1ccc(C(CCNCc2ccccc2)c2ccc(F)cc2)cc1 (configuration not stated)	0	60	0	0	0	0
SMILES	NPY-Y1 antag	WT yeast gro inh	NPY2 pot ag	RAM inhibit	NPY-Y1 PAM-ag	NPY Y2 blocker
OC(CNCCC(c1ccccc1)c1ccccc1)COc1ccccc1 (configuration not stated)	0	74	89	0	96	-
CC(/C=C1\SC(=S)N(NC(=O)c2cccc(O)c2)C1=O)=C\c1ccccc1	0	86	0	0	0	0
S=C(NCCc1ccccc1)N1CCN(C(c2ccccc2)c2ccccc2)CC1	0	0	0	0	0	0
Cc1ccccc1OCC(O)CN1CCN(c2ccc(Cl)cc2)CC1 (configuration not stated)	-	-	0	-	0	-
CC1CCN(S(=O)(=O)c2cc(Cl)ccc2Br)CC1	0	0	0	0	0	0
CCc1nc(SCc2nc3ccccc3[nH]2)c2oc3ccccc3c2n1	0	74	0	0	0	0
C/C(=N\Nc1ccc([N+](=O)[O-])cc1[N+](=O)[O-])C(C)C(C)C (configuration not stated)	0	0	0	9.6	0	-
O=C(NC1CCS(=O)(=O)C1)c1cccc(S(=O)(=O)N2CCCCCC2)c1 (configuration not stated)	0	0	0	0	0	-
N#C/C(=C\c1ccccn1)c1nc2ccccc2s1	0	59	0	0	0	-
CN1CCN(S(=O)(=O)c2ccc(N3CCN(S(=O)(=O)/C=C/c4ccccc4)CC3)nc2)CC1	0	0	0	0	0	0
CCOCCCNC(=O)/C(C#N)=C/c1ccc([N+](=O)[O-])o1	0	91.3	0	0	0	-
C=CCn1c(SC(C)C(=O)NCc2ccc3c(c2)OCO3)nnc1C1CCCCC1 (configuration not stated)	28	0	0	0	0	20
Cc1ccc(OCC(=O)N2CCN(C(=O)c3cccs3)CC2)cc1	0	0	0	0	0	0
COc1ccc([N+](=O)[O-])cc1-n1cccc1	0	0	0	0	0	0
O=C(c1cccc(C(F)(F)F)c1)C1CCCN(Cc2cccn2-c2ncccn2)C1 (configuration not stated)	33	0	0	0	0	-
O=C(/C=C/c1ccccc1)NC(NC(=S)Nc1cccc(Cl)c1)C(Cl)(Cl)Cl (configuration not stated)	0	0	0	8.9	0	0
CC(C)(C)NS(=O)(=O)c1ccc(NS(=O)(=O)c2ccc(F)cc2)cc1	0	0	90	0	0	0
CCCCSc1nc(C)c(C(C)=O)cc1C#N	0	0	0	10.4	0	0
COc1cc(/C=C/C(=O)O)ccc1OCc1cnc(Cl)s1	0	0	0	0	0	-
CCCCOc1ccccc1-c1cc(C(=O)O)[nH]n1	0	0	0	0	0	0
Cc1noc(NS(=O)(=O)c2ccc(NC(=O)CSc3ncccn3)cc2)c1C	0	0	0	0	0	0
Cc1ccc(-c2noc(CN(C(=O)CCCN3C(=O)c4ccccc4C3=O)C(C)C)n2)cc1	0	-	0	-	0	0
Cn1c(C(C#N)/C(=N\S(=O)(=O)c2cccs2)c2ccccc2)nc2ccccc21 (configuration not stated)	0	0	0	9.6	0	0
Cc1nn(C(C)(C)C)c(OC(=O)c2ccc3c(c2)OCO3)c1Sc1ccccc1	48	75	0	0	0	29
Cc1cc(C(F)F)n2ncc(C(=O)N3CCC(C(N)=O)CC3)c2n1	0	0	0	0	0	0
CCS(=O)(=O)Nc1ccc(-c2nnc(SCC(=O)OC)o2)cc1	0	0	0	0	0	0
